Bioassay records from PubChem.
hERG protect: hERG (human) protection from proarrhythmic block. CHO-hERG, FluxOR thallium flux, dofetilide IC70 present. activation (rescue from dofetilide block), less the hit threshold, % at 10 µM. hit rate 0.51% among 310,000;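 active = activation above the mean of controls blocked by dofetilide plus 5 SD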;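 also: thallium influx through hERG after potassium depolarization seen as dye fluorescence rise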
KCNK3 block: human KCNK3 channel inhibition, primary screen | hit rate 0.84% among 340,000 | CHO-KCNK3 thallium flux, FluxOR fluorescence; hits give low values | B-score at 10 µM | AID 602410 | O14649;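 active = B-score under library mean minus 4 SD, starting fluorescence ratio at most library mean plus 5 SD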;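 also: more negative B-score means stronger inhibition of thallium flux through KCNK3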
KCNQ1 inh: inhibitors of human KCNQ1 potassium channel; P51787; CHO-K1 KCNQ1, FluxOR thallium flux fluorescence; hits give high values; B-score at 10 µM; hit rate 1.3% among 310,000; AID 2642;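 active = compounds whose thallium flux B-score, printed positive for inhibition, exceeds three library SD while starting fluorescence stays within three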;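 also: channel opened by potassium depolarization with thallium stimulus after 20 min compound exposure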
Kir21 inh: blocks the mouse Kir2.1 inward-rectifier potassium channel; B-score at 10 µM; AID 1672; HEK293-Kir2.1, FluxOR thallium flux fluorescence; hits give low values; P35561; hit rate 0.85% among 310,000;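 active = fluorescence ratio B-score at or below minus 3 SD of library scores, with starting-brightness B-score within 2 SD, cut at about -4.2 in these data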;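 also: channel flux triggered by added potassium and thallium sulfate stimulus; B-score of peak minus minimum fluorescence over baseline after thallium stimulus; more negative B-score means stronger Kir2.1 block with less thallium influx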
KCNQ1 pot: human KCNQ1 channel potentiation or activation; P51787; CHO-K1 KCNQ1, thallium flux FluxOR fluorescence; hits give high values; B-score at 10 µM; hit rate 0.35% among 310,000;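 active = fluorescence ratio B-score, a plate-corrected score, at least three library SD, with initial intensity B-score within 5 SD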
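System: Stable KCNQ1 CHO-K1 line | Incubation: 90 min dye loading and 20 min compound exposure, both at room temperature | Measure: Ratio B score | Medium: Assay buffer for compound exposure, DMSO matched across wells | Compound dosing: Single-concentration screen | Probe or stimulus: K+/Tl+ depolarizing stimulus | Measured by: Kinetic FluxOR fluorescence, 10 s baseline plus 110 s post-stimulus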
KCNK9 inh: human KCNK9 channel inhibition | B-score at 10 µM | Q9NPC2 | hit rate 1.2% among 310,000 | HEK293 KCNK9, FluxOR thallium flux fluorescence; hits give low values | AID 488922;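 active = ratio B-score over 3 SD below the library mean, with starting fluorescence within 5 SD of its mean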;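 also: negative B-score means less thallium flux so channel inhibition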
Target sequence (Q9NPC2 whole entry, looked up): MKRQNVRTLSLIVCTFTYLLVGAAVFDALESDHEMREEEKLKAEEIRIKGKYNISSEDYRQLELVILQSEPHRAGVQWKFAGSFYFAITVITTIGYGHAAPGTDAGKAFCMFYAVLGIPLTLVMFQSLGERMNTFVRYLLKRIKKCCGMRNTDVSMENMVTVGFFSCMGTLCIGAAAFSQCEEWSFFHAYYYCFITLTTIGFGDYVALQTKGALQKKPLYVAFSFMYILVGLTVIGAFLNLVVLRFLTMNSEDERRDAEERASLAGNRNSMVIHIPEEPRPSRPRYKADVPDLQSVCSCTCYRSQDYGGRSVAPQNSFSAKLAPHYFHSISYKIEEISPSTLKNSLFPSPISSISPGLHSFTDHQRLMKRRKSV
KCNK9 inh conf: human KCNK9 inhibitor confirmation. shares compounds with KCNK9 inh. HEK293 KCNK9 cells, FluxOR thallium flux fluorescence. inhibition, % at 10 µM. hit rate 43% among 4,900. AID 492992;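 active = thallium signal inhibited by more than 5 SD of the compound-free buffer control wells, on both duplicate plates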;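 also: 0% = assay buffer control wells without compound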
Kir21 sel: selectivity of KCNK9 modulators against mouse Kir2.1; shares compounds with KCNK9 inh; Kir2.1 cells, FluxOR thallium flux fluorescence; inhibition, % at 10 µM; hit rate 4% among 4,900; AID 492993;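 active = thallium signal drop more than 5 SD beyond the mean of the no-compound control wells, seen in both duplicate plates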;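 also: signal is fluorescence rise after thallium addition divided by baseline fluorescence; plate controls were assay buffer only for no effect and full block by chlorpromazine control for full effect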
KCNK9 uninduced: second check of KCNK9 modulator effects in non-induced HEK293 cells; shares compounds with KCNK9 inh; FluxOR thallium flux; inhibition, % at 10 µM; hit rate 40% among 4,900;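 active = thallium signal drop beyond 5 SD of the untreated control mean, on both duplicate plates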;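 also: plate controls were buffer only IC0 wells for no effect and SID17386958 at its maximal inhibitory level for full effect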
* = called active by the depositor; i = inactive; nt = no result shown. Sampled rows, rich in hits. Any-hit rate of the full collection: about 3.7%.

SMILES | hERG protect | KCNK3 block | KCNQ1 inh | Kir21 inh | KCNQ1 pot | KCNK9 inh | KCNK9 inh conf | Kir21 sel | KCNK9 uninduced
CCOc1ccc(-c2cc3nc(C4CCN(C(=O)OC(C)(C)C)CC4)c(C(=O)O)cn3n2)cc1 | -19.1 | i | i | -0.46 | i | i | i | i | 34.5%*
CN(Cc1cnn(C)c1)Cc1nc(Cc2ccccc2Cl)no1 | -4.8 | i | i | -0.67 | i | i | nt | nt | nt
Cc1ccccc1OCCC(=O)Nc1ccccc1C(=O)N1CCCCC1 | nt | i | nt | nt | nt | nt | nt | nt | nt
S=c1nc(C2COc3ccccc3O2)[nH][nH]1 (stereo not drawn) | -5.8 | i | i | 0.25 | i | i | i | i | i
Cc1ccc(-c2nc(N)sc2CC(=O)OCC(=O)N2C(C)CCCC2C)cc1 (stereo not drawn) | -7.5 | i | i | 1.21 | i | i | i | i | i
O=C1CC(C(=O)N2CCN(c3ccccc3)CC2)CN1Cc1ccccc1 (stereo not drawn) | nt | i | nt | nt | nt | nt | nt | nt | nt
CN1CCN(C(=O)CCCN2C(=O)/C(=C/c3cccc(Br)c3)SC2=S)CC1 | -20.9 | i | i | 0 | i | i | i | i | i
O=C(O)C1CC=C(Cl)CC1C(=O)NC1CCCCC1 (stereo not drawn) | -9.5 | i | i | 1.37 | i | i | nt | nt | nt
Cc1nc(N2CCN(C)CC2)c2c(C)c(C(=O)Nc3ccc(F)cc3)sc2n1 | -3.6 | i | i | 0.37 | i | i | nt | nt | nt
CCOC(=O)c1cc(NC(=O)Nc2ccc(Br)cc2)c(C)nc1C | -4.7 | i | i | 1.48 | i | i | i | i | i
COc1ccc(CNC(=O)COC(=O)c2cc(S(=O)(=O)N3CCOCC3)ccc2O)cc1OC | nt | i | nt | nt | nt | nt | nt | nt | nt
CCN(c1ccccc1)c1nc2ccsc2c(=O)s1 | -13.1 | i | i | -1.3 | i | i | i | i | i
O=C(NCCN1CCCCC1)/C(=C/c1ccco1)NC(=O)c1ccccc1 | -9.5 | i | i | 1.51 | i | i | nt | nt | nt
O=C(C[n+]1ccccc1)N/N=C/c1c(F)cccc1Cl | -6.4 | i | i | 1.84 | i | i | nt | nt | nt
COc1ccccc1NC(=O)C1CCCN(S(=O)(=O)c2ccc3c(c2)CC(C)N3C(C)=O)C1 (stereo not drawn) | -7.7 | i | i | 1.36 | i | i | nt | nt | nt
Cc1cc(C(C)(C)C)cc(S(=O)(=O)NCCc2ccncc2)c1C | -6.5 | i | i | -0.42 | i | i | nt | nt | nt
Cc1cccc(N2N=C(C(=O)Nc3ccc(Cl)c(S(=O)(=O)N4CCOCC4)c3)CCC2=O)c1 | nt | i | nt | nt | nt | nt | nt | nt | nt
CSc1nnc(-c2ccccc2N=Cc2c(C)[nH]n(-c3ccc4ccccc4c3)c2=O)c(=O)[nH]1 | -13.2 | i | i | 0.67 | i | i | i | i | i
O=C(CN1CCC(Cc2ccccc2)CC1)NC(=O)NC1CCCCC1 | -15.0 | i | i | -1.1 | i | i | i | i | i
CCCCN(C(=O)Cn1nnc2ccccc21)C(C(=O)NCCOC)c1cccs1 (stereo not drawn) | -4.7 | i | i | 0.48 | i | i | nt | nt | nt
CC1(C)CC(=O)C2=C(C1)NC1=C(C(=O)c3ccccc31)C2c1ccc(O)cc1 (stereo not drawn) | -2.5 | i | i | -0.01 | i | i | nt | nt | nt
COc1ccc(S(=O)(=O)N2CCOCC2)cc1C(=O)Nc1ccc(N2CCCCCC2)cc1 | nt | i | nt | nt | nt | nt | nt | nt | nt
CCCCn1c(-c2csc(CCC)c2)n[nH]c1=S | -0.2 | i | i | 1.32 | i | i | i | i | i
COc1ccccc1C(=O)/C=C/c1ccc(N2CCCCC2)c([N+](=O)[O-])c1 | -3.7 | i | i | 0.03 | i | -9.96* | 50.0%* | i | 31.0%*
